Experimental data reported in article PMC4201501 (Journal of chromatography. B, Analytical technologies in …, 2014).
Read-outs that look alike come from different tables or passages of the source.

How the values were obtained:
[1] = Stability of stock solutions at room temperature; assay type: physicochemical; conditions: stock solution in acetonitrile, room temperature (25°C), at least 24 h
Summary of the method: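 Primary stock solutions (10 mM in acetonitrile) of test compound and internal standard were held at room temperature (25°C) for 6, 12 and 24 h before analysis.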

[2] = system: MDM2 protein; conditions: cited from earlier work
[3] = Stability of SP-141 in mouse plasma; assay type: in vitro ADME; conditions: for percentage of intact compound remaining after three freeze-thaw cycles: three freeze-thaw cycles (-20°C/room temperature)
[4] = system: human breast and pancreatic cancers; conditions: cited from earlier work
[5] = assay type: in vivo, CD-1 mice; conditions: CD-1, mouse, plasma, 40 mg/kg
[6] = Autosampler stability of extracted plasma samples; assay type: physicochemical, mouse; conditions: extracted plasma sample, 4°C, 36 h
Summary of the method: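 Extracted mouse-plasma QC samples (1.94, 81.0, 129.6 ng/mL; IS 16.2 ng/mL) were prepared by n-hexane–dichloromethane–2-propanol (20:10:1) extraction, dried under nitrogen at 40°C, and reconstituted in ACN–water 50:50. They were injected immediately (time 0), then re-injected after 36 h at 4°C in the autosampler. Quantitation was by C18 gradient LC–positive ESI MRM, as percentage of intact compound versus time 0.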

With COc1ccc2c(c1)[nH]c1c(-c3ccc4ccccc4c3)nccc12 [SP-157, 7-methoxy-1-(naphthalen-2-yl)-9H-pyrido[3,4-b]indole, reference compound] the “stability of stock solution” value [1] was “stable”.
In the case of COc1ccc2[nH]c3c(-c4cccc5ccccc45)nccc3c2c1 [SP-141, 6-methoxy-1-(naphthalen-1-yl)-9H-pyrido[3,4-b]indole], the “binding to the MDM2 protein” value [2] is given as “directly binds”, the “stability of stock solution” value [1] is given as “stable” and the “percentage of intact compound remaining after three freeze-thaw cycles” value ([3]; 1.94 ng/mL) is given as 96.4% ± 0.6%. For the same molecule, the “percentage of intact compound remaining after three freeze-thaw cycles” value ([3]; 81.0 ng/mL) was 96.2% ± 2.4%, the “percentage of intact compound remaining after three freeze-thaw cycles” value ([3]; 129.6 ng/mL) was 99.3% ± 2.5% and the “compound remained intact after 24-h storage” value ([3]; 4°C, 24 h, all QC concentrations) was “more than 95.3%”. For the same molecule, the “stability in plasma at room temperature” value ([3]; 25°C, up to 24 h, prior to extraction) was “relatively stable”, the “compound remaining after 24-h incubation” value ([3]; 37°C, 24 h, all QC concentrations) was “more than 83.0%” and the “intact drug remained after storage for 4 weeks” value ([3]; −80°C, 4 weeks, all concentrations tested) was “more than 92.2%”. The “potency against human breast and pancreatic cancers” value [4] was “high potency”, the “toxicity at doses leading to tumor regression” value [4] was “without any observable toxicity” and the AUC(0-inf) ([5]; ip) was 13200 ng·h/mL. For the same molecule, the AUC(0-t) ([5]; ip) was 12600 ng·h/mL, the Cmax ([5]; ip) was 4420 ng/mL and the Tmax ([5]; ip) was 10 min. For the same molecule, the concentration at 10 min ([5]; ip) was 4420 ng/mL, the concentration at 24 h ([5]; ip) was less than 150 ng/mL and the half-life ([5]; ip) was 107 min. It also gave an AUC(0-inf) ([5]; iv) of 8540 ng·h/mL, an AUC(0-t) ([5]; iv) of 8340 ng·h/mL and a Cmax ([5]; iv) of 5530 ng/mL. For the same molecule, the concentration at 5 min ([5]; iv) was 5530 ng/mL, the concentration at 24 h ([5]; iv) was less than 20 ng/mL and the half-life ([5]; iv) was 58.8 min. The “percentage of intact compound in the autosampler” value (“percentage … in the autosampler” below) ([6]; 1.94 ng/mL) was 96.3% ± 2.7%, the “percentage … in the autosampler” value ([6]; 81.0 ng/mL) was 98.5% ± 3.1% and the “percentage … in the autosampler” value ([6]; 129.6 ng/mL) was 96.8% ± 0.6%.
